Screening results from PubChem BioAssay.
Sampled rows, rich in hits. Any-hit rate of the full collection: about 29%.
Ecoli tolC: blocks growth of E. coli BW25113 tolC mutant; OD615; growth inhibition, % at 10 µM (by protocol); hit rate 2.2% among 65,000;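 active = growth inhibition at or above a cutoff equal to the mean over every tested compound plus 3 SD, cut at about 60% in these data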;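 also: growth measured after 20 h incubation at 37 °C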
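Signal: optical density read at 615 nm; Assay system: E. coli ΔtolC::kan strain BW25113; Times: 20 h incubation with compound, 37 °C; Dosing: 10 µM final, single dose.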
CYP2C9 inh: human CYP2C9 inhibition; P11712; CYP2C9 Supersomes, luciferin-H conversion, luminescence; hit rate 20% among 96,000; inhibition, % at 5 µM;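 active = blocking of liver enzyme CYP2C9 beyond about 50% at 5 µM, limit read from the data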
Target sequence (P11712 whole entry, looked up): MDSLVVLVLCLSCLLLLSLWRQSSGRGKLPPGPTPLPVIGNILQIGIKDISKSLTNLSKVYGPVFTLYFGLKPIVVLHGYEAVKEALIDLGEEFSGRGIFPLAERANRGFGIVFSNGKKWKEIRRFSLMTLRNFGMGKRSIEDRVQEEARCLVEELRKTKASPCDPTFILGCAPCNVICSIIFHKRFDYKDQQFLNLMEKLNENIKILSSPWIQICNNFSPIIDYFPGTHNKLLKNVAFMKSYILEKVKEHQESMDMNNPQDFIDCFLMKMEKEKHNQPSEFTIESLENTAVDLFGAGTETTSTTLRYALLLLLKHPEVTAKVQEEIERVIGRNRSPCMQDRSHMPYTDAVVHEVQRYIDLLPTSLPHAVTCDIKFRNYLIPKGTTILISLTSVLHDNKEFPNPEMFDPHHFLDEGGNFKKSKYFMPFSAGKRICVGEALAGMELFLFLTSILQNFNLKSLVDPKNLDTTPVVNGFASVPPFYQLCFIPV
CYP2C19 activ: cytochrome P450 2C19 (human) activation | recombinant CYP2C19, luciferin-H EGE luminescence; active compounds read high; 0 = fully inhibited enzyme, 1 = untreated enzyme | activation factor at 5 µM | 96,000 tested, under 10 active | P33261 | AID 1025;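 active = activation factor of at least 2 at 5 µM in the primary screen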;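 also: 0 = wells with 2.5 mM tranylcypromine and 1 = vehicle-only wells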
CYP2C9 activ: CYP2C9 (human) activation; hit rate 1.4% among 96,000; activation factor at 5 µM; P11712; recombinant CYP2C9, luciferin-H conversion, luminescence; active compounds read high; factor 1 = untreated enzyme, 0 = blocked;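 active = activation factor of 2 or more for CYP2C9 at a 5 µM dose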;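 also: 0 = sulfaphenazole-blocked wells and 1 = vehicle-only wells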
Ecoli WT expand: E. coli BW25113 growth inhibition, expanded screen; OD600 absorbance; hit rate 0.15% among 98,000; AID 710; growth inhibition, % at 100 µM;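 active = growth inhibition above about 50% at one test dose, limit read from the data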;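 also: growth measured after 20 h incubation at 37 °C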
CYP2C19 inh: human CYP2C19 inhibition; P33261; CYP2C19 Supersomes, luciferin-H EGE luminescence, 30 min; inhibition, % at 5 µM; hit rate 21% among 96,000; AID 778;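 active = CYP2C19 inhibition above a set limit at 5 µM in the primary screen, cut at about 50% in these data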;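 also: plate controls were negative control wells for no effect and 2.5 mM tranylcypromine positive control for full effect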
Numbers without * were called inactive; / = no result given.

SMILES | Ecoli tolC | CYP2C9 inh | CYP2C19 activ | CYP2C9 activ | Ecoli WT expand | CYP2C19 inh
Cc1nn(-c2ccccc2)c(Cl)c1C(=O)OC(C)C(=O)Nc1ccc2c(c1)OCO2 (stereo not drawn) | / | 79* | 0.1 | 0.2 | -2 | 85*
COCc1nnc(SCC(=O)Nc2cccc(Cl)c2C)n1-c1ccccc1 | -1 | 18 | 0.2 | 0.8 | 4 | 84*
N#CCCn1c(C(C#N)(CCC#N)CCC#N)nc2ccccc21 | -11 | -8 | 1.1 | 1.1 | -8 | -12
C=CCn1c(SCC(=O)NCCC2=CCCCC2)nc2ccc(Cl)cc2c1=O | / | 56* | 0.7 | 0.4 | -11 | 29
CCOC(=O)c1cnn(CCOC(=O)Cc2cccs2)c1NC(=O)Cc1cccs1 | -10 | 89* | 0.1 | 0.1 | 2 | 88*
O=C(c1ccco1)N1CCN(C(c2ccccn2)c2nnnn2C2CCCC2)CC1 (stereo not drawn) | -6 | / | / | / | -5 | /
O=C(CCCC(=O)N(CC(=O)NC1CCCCC1)Cc1ccc2c(c1)OCO2)Nc1ccccn1 | -12 | 64* | 0.4 | 0.4 | -8 | 65*
COC(=O)c1ccc(CC(=O)c2ccc(O)cc2O)o1 | 8 | 52* | 0.7 | 0.5 | 16 | 31
Cc1ccc(SCCCCN2C(=O)NC(C)(C)C2=O)cc1 | 6 | 77* | 0.1 | 0.2 | 7 | 88*
CCOc1cc(CN2CCN(C(=O)c3ccco3)CC2)ccc1OC | -5 | -14 | 1 | 1.1 | -2 | 3
COCC(=O)Nc1nnc(SCC(=O)NCc2cccs2)s1 | -10 | -5 | 0.9 | 1.1 | -2 | 6
COc1cccc(NC(=O)CN2CCN(c3ccccc3F)CC2)c1 | 8 | 67* | 0.4 | 0.3 | 1 | 62*
CCOCc1cnc(C)nc1NCC(=O)c1c(C)[nH]c2ccc(OC)cc12 | / | -1 | 1 | 1 | 3 | 2
O=C(c1cccnc1Nc1ccc2c(c1)CCC2)N1CCOCC1 | -4 | 5 | 0.3 | 0.9 | 5 | 70*
O=C(CCSc1ccc(F)cc1)Nc1ccc(-n2cnnn2)cc1 | -4 | 16 | 0.4 | 0.8 | -1 | 59*
Cc1ccc(OCC(=O)OC2CCS(=O)(=O)C2)cc1 (stereo not drawn) | -7 | -6 | 0.8 | 1.1 | -12 | 21
CCOC(=O)C1CCCN(Cc2c(F)cccc2Cl)C1 (stereo not drawn) | -9 | 7 | 0.4 | 0.9 | 10 | 62*
CC(/C=C/c1ccccc1)=N\NC(N)=S | / | 14 | 0.8 | 0.9 | 22 | 19
COc1ccc2c(CC(=O)OCC(=O)Nc3ccc4c(c3)OCO4)coc2c1 | 14 | 38 | 0.8 | 0.6 | 3 | 16
CC(C)Oc1ccc(C(=O)NCc2cccs2)cc1 | / | 32 | 0.3 | 0.7 | 8 | 70*
CC(=O)NCCc1ccc(S(=O)(=O)Nc2cccnc2)cc1 | -10 | 5 | 0.8 | 1 | 4 | 19
Cc1nn(C(C)CC(=O)O)c(C)c1Br (stereo not drawn) | / | -1 | 1.1 | 1 | -8 | -9
CCC(CC)C(=O)Nc1c2c(nn1-c1ccc(OC)cc1)CS(=O)C2 (stereo not drawn) | -22 | 27 | 0.8 | 0.7 | 2 | 23
Cc1nc2ccc(NC(=O)NCCO)cc2s1 | / | -13 | 0.9 | 1.1 | 7 | 12
COc1cccc(OCCSc2nc(N)cc(N)n2)c1 | / | -28 | 0.8 | 1.3 | 11 | 24
SMILES | Ecoli tolC | CYP2C9 inh | CYP2C19 activ | CYP2C9 activ | Ecoli WT expand | CYP2C19 inh
Cc1ccc(N2C(=O)[C@@H]3C(c4ccc(F)cc4)=NO[C@@H]3C2=O)cc1 | -30 | -7 | 0.9 | 1.1 | 1 | 13
CCOc1cc(/C=N/O)cc(Cl)c1OC | / | -8 | 0.9 | 1.1 | 0 | 6
CCCc1nc2ccccc2[nH]1 | / | -25 | 1 | 1.2 | 9 | 2
O=C(NC1CCCc2ccccc21)C1CCN(C(=O)c2sccc2-n2cccc2)CC1 (stereo not drawn) | 4 | 39 | 0.8 | 0.6 | 4 | 15
CCOc1cc(-c2noc(N)c2C#N)cc(OCC)c1OCC | / | 53* | 0.6 | 0.5 | 13 | 42
CCN(Cc1ccccc1)Cc1c(F)cccc1F | -13 | -8 | 0.7 | 1.1 | 0 | 26
CC1CCCC(C)N1C(=O)CSc1nnc(-c2cccs2)o1 (stereo not drawn) | 13 | 48 | 0.2 | 0.5 | 3 | 84*
CCNC(=O)NC1(C(=O)Nc2ccc3c(c2)OCCO3)CCCCC1 | / | 3 | 1 | 1 | 6 | 0
Cc1nn(C(C)C(=O)Nc2sc3c(c2C#N)CCCC3)c(C)c1[N+](=O)[O-] (stereo not drawn) | / | 61* | 0.8 | 0.4 | -3 | 21
Clc1cccc(CSc2nnc([C@@H]3CCCN3)o2)c1 | 5 | -73 | 0.1 | 1.7 | 13 | 94*
O=C(COc1ccc(Cl)cc1)NNC(=O)C(=O)N1CCCCC1 | / | 0 | 0.9 | 1 | 3 | 8
CCC(C)NC(=O)CSc1nnc(-c2cc(-c3cccs3)nc3ccccc23)o1 (stereo not drawn) | / | 98* | 0.2 | 0 | -4 | 75*
CC1CN(Cc2ccccc2Cl)CC(C)O1 (stereo not drawn) | / | -4 | 0.8 | 1 | 3 | 19
CCCCCOc1ccc(CN2CCOCC2)cc1Cl | 28 | 55* | 0.2 | 0.4 | 4 | 76*
N#C/C(C(N)=O)=C1/CCc2ccccc2N1 | / | -11 | 1.1 | 1.1 | 5 | -14
NC(=O)c1nsc(C(=O)N(CC(=O)NCc2ccc3c(c2)OCO3)C2CCCCC2)c1N | -2 | 11 | 0.1 | 0.9 | 5 | 86*
COc1ccc(CNC(=O)CCNS(=O)(=O)c2ccc(C)cc2)cc1 | / | -31 | 0.9 | 1.3 | 1 | 6
CCOC(=O)C1CCCN(C(=O)c2cc(Nc3ccc(OC)c(OC)c3)nc3ccccc23)C1 (stereo not drawn) | 31 | 75* | 0.5 | 0.3 | -9 | 48
O=C(CCSc1ccccc1)Nc1ncccn1 | -3 | 2 | 0.9 | 1 | -6 | 6
O=C(Cc1ccccc1)NCCn1ccc2ccccc21 | -2 | 34 | 0.2 | 0.7 | -2 | 76*
CCN1C(=O)CC(C(=O)Nc2ccc(F)cc2)SC1=Nc1ccc2c(c1)OCO2 (stereo not drawn) | 5 | 34 | 1.1 | 0.7 | -5 | -5
CCc1ccc2[nH]c(=O)c(C(c3nnnn3Cc3ccccc3)N3CCOCC3)cc2c1 (stereo not drawn) | -1 | 45 | 1 | 0.5 | 0 | 1
CC(C)C(NC(=O)C(c1ccccc1)c1ccccc1)c1nc2ccccc2[nH]1 (stereo not drawn) | / | -2 | 1.2 | 1 | -11 | -23
Cc1cnc(NC(=O)c2cc3c(C)nn(-c4ccccc4)c3s2)s1 | / | 66* | 0.4 | 0.3 | -6 | 56*
c1coc(Cn2c(SCc3nc4ccccc4[nH]3)nnc2-c2cnccn2)c1 | -6 | 81* | 0.3 | 0.2 | 9 | 67*
O=C(NCC(=O)N(CCc1ccccc1)C(C(=O)NC1CCCCC1)c1ccncc1)c1ccco1 (stereo not drawn) | 0 | 92* | 0.2 | 0.1 | 2 | 82*
CC#CCCCC(=O)Nc1cccc(C(=O)O)c1 | 0 | -4 | 0.6 | 1 | -13 | 39
CCN(C(=O)Cc1ccc(Br)cc1)C1CCCCC1 | / | 37 | 0.8 | 0.6 | 15 | 22
CCOC(=O)C1=C(c2ccccc2)NC(SCC)=C(C#N)C1c1cccnc1 (stereo not drawn) | / | 70* | 0.9 | 0.3 | 1 | 15
